Active and inactive are the calls of the source. The rule behind the calls is not given here.
Tests used:
ZR-75-1 [1] = experiment: Increase in intracellular Ca2+ level in human ZR-75-1 cells at 40 uM measured every 150 secs by fura-2-AM dye-based spectrofluorophotometric analysis in presence of Ca2+ containing medium with PKC inhibitor GF109203X; type: functional, cell-based
Outline: (§1)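 In Ca2+-containing medium (2 mM CaCl2), 2-APB (30 μM) or GF109203X (2 μM) was added 1 min before 40 μM compound to fura-2-loaded ZR-75-1 cells at 25 °C. Response = net area under curve over a 150 s interval, as % of compound alone. Mean ± SEM, n=3.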

ZR-75-1 [2] = experiment: Effect on endoplasmic reticulum Ca2+ pump inhibitor BHQ-induced intracellular Ca2+ increase in human ZR-75-1 cells at 40 uM pretreated with BHQ followed by compound addition in presence of Ca2+ free medium; type: functional, cell-based
Outline: (§2)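 ZR-75-1 cells loaded with 2 μM fura-2-AM for 30 min at 25 °C, then suspended in Ca2+-free medium (pH 7.4; 0.3 mM EGTA, 3 mM MgCl2). Stirred cuvette at 25 °C. Thapsigargin (1 μM) or BHQ (50 μM) given before or after 40 μM compound. Excitation 340/380 nm, emission 510 nm, read at 1 s intervals. [Ca2+]i calibrated with Triton X-100/CaCl2 then EGTA.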

ZR-75-1 [3] = experiment: Increase in intracellular Ca2+ level in human ZR-75-1 cells at 40 uM treated for 60 secs post PLC inhibitor U73122 addition by fura-2-AM dye-based spectrofluorophotometric analysis in presence of Ca2+ free medium; type: functional, cell-based
Outline: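 Performed in Ca2+-free medium with fura-2-loaded ZR-75-1 cells. Response expressed relative to 40 μM compound alone (100%). Three experiments.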

[4] = Cytotoxicity against human ZR-75-1 cells assessed as cell viability at 50 uM measured 20 mins post intracellular Ca2+ level detection by trypan blue exclusion assay relative to control; type: cell-based; details: read-out: Activity
Outline: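 Fura-2-loaded ZR-75-1 cells were held in the fluorescence cuvette with 50 μM compound. Viability was scored by trypan blue exclusion after 20 min of fluorescence recording.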

ZR-75-1 [5] = experiment: Increase in intracellular Ca2+ level in human ZR-75-1 cells at 40 uM treated for 25 secs by fura-2-AM dye-based spectrofluorophotometric analysis in presence of Ca2+-free medium (reference value: 50 +/- 2 nM); type: functional
Outline: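 Fura-2-loaded ZR-75-1 cells (0.5 million per 1 mL, stirred, 25 °C) in Ca2+-containing or Ca2+-free medium. Compound added at 25 s. 340/380 nm excitation, 510 nm emission at 1 s intervals, calibrated to nM. Concentration-response from baseline-subtracted area under curve (25–250 s) as % of 50 μM response in Ca2+ medium. EC50 from Hill fit. Three experiments.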

ZR-75-1 [6] = experiment: Induction of apoptosis in human ZR-75-1 cells assessed as increase in cleaved caspase-3 level at 20 to 40 uM after 24 hrs by Western immunoblot analysis; type: functional, cell-based
Outline: (§3)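 Confluent ZR-75-1 cells (3 × 10^6/dish) treated with 20, 30 or 40 μM compound for 24 h. Where used, 5 μM BAPTA-AM or 5 μM NAC was added before the compound. About 50 μg lysate protein run on 10% SDS-PAGE, transferred to PVDF, probed for cleaved caspase-9/-3 and β-actin, chemiluminescence. Densitometry normalized to β-actin. Three experiments.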

ZR-75-1 [7] = experiment: Cytotoxicity against human ZR-75-1 cells assessed as induction cell death at 20 to 50 uM after 24 hrs by WST-1 assay in presence of Ca2+ containing medium with Ca2+ chelator BAPTA-AM; type: functional, cell-based
Outline: (§4)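 WST-1 assay on ZR-75-1 cells seeded at 10000 cells/well, exposed to 0–50 μM compound for 24 h. Where used, 5 μM BAPTA-AM was given for 1 h beforehand, then cells were washed with Ca2+-containing medium. WST-1 incubation 30 min, A450 read. Viability expressed as % of compound-free control. Six wells per treatment, three separate experiments.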

ZR-75-1 [8] = experiment: Change in endoplasmic reticulum Ca2+ pump inhibitor thapsigargin-induced intracellular Ca2+ increase in human ZR-75-1 cells at 40 uM pretreated with thapsigargin followed by compound addition in presence of Ca2+ free medium; type: functional, cell-based; outline: as §2
ZR-75-1 [9] = experiment: Induction of apoptosis in human ZR-75-1 cells assessed as activation of caspase-9 at 20 to 40 uM preincubated for 24 hrs followed by antioxidant N-Acetylcysteine addition by Western immunoblot analysis; type: functional, cell-based; outline: as §3
ZR-75-1 [10] = experiment: Induction of apoptosis in human ZR-75-1 cells at 20 to 50 uM preincubated for 24 hrs followed by antioxidant N-Acetylcysteine and Ca2+ chelator BAPTA-AM addition by annexin V-FITC/propidium iodide staining-based flow cytometric analysis; type: functional, cell-based
ZR-75-1 [11] = experiment: Induction of reactive oxygen species production in human ZR-75-1 cells at 20 uM after 24 hrs by DCFH-DA probe-based flow cytometric analysis (reference value: 3.623%); type: functional
Outline: (§5)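 ZR-75-1 cells treated with 20–40 μM compound for 24 h, with 5 μM BAPTA-AM added first where indicated. Cells suspended at 1 × 10^6/mL, loaded with 10 μM DCFH-DA for 30 min at 37 °C. DCF read by flow cytometry (488 nm excitation, 530/30 nm filter, 10000 cells). % H2O2-positive (M1) after subtracting the baseline without probe. Three experiments.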

ZR-75-1 [12] = experiment: Induction of apoptosis in human ZR-75-1 cells assessed as late apoptotic cells at 40 uM after 24 hrs by annexin V-FITC/propidium iodide staining-based flow cytometric analysis (reference value: 2.53%); type: functional
Outline: (§6)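 ZR-75-1 cells exposed to 20–40 μM compound for 24 h, with 5 μM BAPTA-AM or NAC added first where indicated. Cells stained with Alexa Fluor 488 annexin V/PI for 15 min, at least 20000 cells analysed by flow cytometry (488 nm excitation, 530/575 nm filters). Early = annexin V+/PI−, late = annexin V+/PI+. Three independent biological replicates.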

ZR-75-1 [13] = experiment: Increase in intracellular Ca2+ level in human ZR-75-1 cells at 40 uM measured every 150 secs by fura-2-AM dye-based spectrofluorophotometric analysis in presence of Ca2+ containing medium with store-operated Ca2+ channel blocker 2-APB; type: functional, cell-based; outline: as §1
ZR-75-1 [14] = experiment: Induction of Ca2+ influx in human ZR-75-1 cells at 40 uM by measuring Mn2+ quenching of fura-2-AM for 200 secs by spectrofluorophotometric analysis in presence of Ca2+ containing medium; type: functional, cell-based
Outline: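 Mn2+ quench assay: 50 μM MnCl2 added to fura-2-loaded ZR-75-1 cells in Ca2+-containing medium 1 min before recording. Excitation 360 nm (Ca2+-insensitive), emission 510 nm, 1 s intervals, 25 °C. Compound (40 μM) added during the trace, recorded up to 200 s. Arbitrary units, three experiments.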

ZR-75-1 [15] = experiment: Induction of apoptosis in human ZR-75-1 cells assessed as early apoptotic cells at 30 uM after 24 hrs by annexin V-FITC/propidium iodide staining-based flow cytometric analysis (reference value: 6.84%); type: functional; outline: as §6
ZR-75-1 [16] = experiment: Increase in intracellular Ca2+ level in human ZR-75-1 cells at 40 uM by fura-2-AM dye-based spectrofluorophotometric analysis in presence of Ca2+ containing medium with Ca2+ chelator BAPTA-AM; type: functional, cell-based
Outline: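 Fura-2-loaded ZR-75-1 cells treated with 5 μM BAPTA-AM, then 40 μM compound in Ca2+-containing medium (2 mM CaCl2, pH 7.4). Ratio fluorescence 340/380 nm excitation, 510 nm emission, 25 °C cuvette.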

ZR-75-1 [17] = experiment: Induction of apoptosis in human ZR-75-1 cells assessed as late apoptotic cells at 20 uM after 24 hrs by annexin V-FITC/propidium iodide staining-based flow cytometric analysis (reference value: 2.53%); type: functional; outline: as §6
ZR-75-1 [18] = experiment: Induction of reactive oxygen species production in human ZR-75-1 cells at 20 to 40 uM after 24 hrs by DCFH-DA probe-based flow cytometric analysis in presence of Ca2+ containing medium with Ca2+ chelator BAPTA-AM; type: functional, cell-based; outline: as §5
ZR-75-1 [19] = experiment: Induction of reactive oxygen species production in human ZR-75-1 cells at 40 uM after 24 hrs by DCFH-DA probe-based flow cytometric analysis (reference value: 3.623%); type: functional; outline: as §5
ZR-75-1 [20] = experiment: Inhibition of endoplasmic reticulum Ca2+ pump inhibitor BHQ-induced intracellular Ca2+ increase in human ZR-75-1 cells at 40 uM pretreated with compound followed by BHQ induction in presence of Ca2+ free medium; type: functional, cell-based; outline: as §2
ZR-75-1 [21] = experiment: Cytotoxicity against human ZR-75-1 cells assessed as decrease in cell viability after 24 hrs by WST-1 assay; type: functional, cell-based; outline: as §4

## O=c1cc(-c2ccccc2)oc2cc(O)c(O)c(O)c12 [BAICALEIN]
ZR-75-1 [1]
  Activity: inactive
ZR-75-1 [2]
  Activity: inactive
ZR-75-1 [3]
  Activity: inactive
[4]
  viability at 20 min, 50 µM: 95%
ZR-75-1 [5]
  Activity: 103 nM
ZR-75-1 [6]
  Activity: Active
ZR-75-1 [7]
  Activity: inactive
ZR-75-1 [8]
  Activity: inactive
ZR-75-1 [9]
  Activity: inactive
ZR-75-1 [10]
  Activity: inactive
ZR-75-1 [11]
  Activity: 22.707%
ZR-75-1 [12]
  Activity: 6.32%
ZR-75-1 [13]
  Activity: inactive
ZR-75-1 [14]
  Activity: Active
ZR-75-1 [15]
  Activity: 50.72%
ZR-75-1 [16]
  Activity: inactive
ZR-75-1 [17]
  Activity: 2.36%
ZR-75-1 [18]
  Activity: inactive
ZR-75-1 [19]
  Activity: 43.227%
ZR-75-1 [20]
  inhibition: Active
ZR-75-1 [21]
  Activity: Dose-dependent effect

From ChEMBL document CHEMBL3596101, “The Mechanism of Ca(2+) Movement in the Involvement of Baicalein-Induced Cytotoxicity in ZR-75-1 Human Breast Cancer Cells” (J Nat Prod, 2015)
